Data from ChEMBL document CHEMBL1125718, “Synthesis and biological evaluation of dipeptidyl and tripeptidyl polyoxin and nikkomycin analogues as anticandidal prodrugs” (1991).
≈ marks a conversion by molar mass, not a printed value.

Legend:
Candida albicans [1] = test: Compound was tested for rate of hydrolysis (percent hydrolyzed per 10 min) by cell extract from Candida albicans H-317.; type: functional
In short: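 Antibiotic (0.5 mg in H2O–DMSO 50:50) was mixed with cell extract of C. albicans H-317 (3.75 mg protein/mL) and incubated at 36 °C. Portions were withdrawn every 20 min and analysed directly by TLC and HPLC. Nle-UPOC served as control.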

Candida albicans [2] = test: (§1) Compound was tested for percent inhibition of transport of (Leu)2 into Candida albicans H-317.; type: functional; parameters: concentration or dose not given beside the values
In short: (§2)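 Uptake of labeled dileucine was measured with analogues added at 10-fold the molar concentration of the transport substrate. Samples were taken at 0, 1, 2, 3 and 4 min, collected on prewet 0.45 µm filters and washed twice with cold water. Rate was expressed as nmol peptide per mg dry-weight cells per min.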

Candida albicans [3] = test: Compound was tested for its lowest concentration at which growth of 124 strain of Candida albicans was clearly inhibited.; type: functional
Candida albicans [4] = test: Compound was tested for its lowest concentration at which growth of 124N5 strain of Candida albicans was clearly inhibited.; type: functional
Candida albicans [5] = test: Compound was tested for its lowest concentration at which growth of H-317 strain of Candida albicans was clearly inhibited.; type: functional
[6] = molecular target: Chitin synthase 1 (Candida albicans) (UniProt P23316); test: Compound was tested for its ability to inhibit chitin synthetase using Candida albicans strain H-317.; type: functional
In short: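 Mixed membrane fraction from C. albicans H-317 was used as the source of total chitin synthetase. Activity was measured with and without polyoxin compounds as N-acetylglucosamine incorporation into chitin. The value is the concentration giving 50% inhibition.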

Candida albicans [7] = test: Compound was tested for percent inhibition of transport of (Met)3 into Candida albicans H-317.; parameters: concentration or dose not given beside the values
Candida albicans [8] = test: as above; parameters: concentration or dose not given beside the values; remark: listed apart in the source
Candida albicans [9] = test: as §1; type: functional; in short: as §2
Candida albicans [10] = test: Compound was tested for percent inhibition of transport of (Met)3 into Candida albicans H-317.

Chitin synthase 1 (Candida albicans), sequence (P23316 whole entry, looked up): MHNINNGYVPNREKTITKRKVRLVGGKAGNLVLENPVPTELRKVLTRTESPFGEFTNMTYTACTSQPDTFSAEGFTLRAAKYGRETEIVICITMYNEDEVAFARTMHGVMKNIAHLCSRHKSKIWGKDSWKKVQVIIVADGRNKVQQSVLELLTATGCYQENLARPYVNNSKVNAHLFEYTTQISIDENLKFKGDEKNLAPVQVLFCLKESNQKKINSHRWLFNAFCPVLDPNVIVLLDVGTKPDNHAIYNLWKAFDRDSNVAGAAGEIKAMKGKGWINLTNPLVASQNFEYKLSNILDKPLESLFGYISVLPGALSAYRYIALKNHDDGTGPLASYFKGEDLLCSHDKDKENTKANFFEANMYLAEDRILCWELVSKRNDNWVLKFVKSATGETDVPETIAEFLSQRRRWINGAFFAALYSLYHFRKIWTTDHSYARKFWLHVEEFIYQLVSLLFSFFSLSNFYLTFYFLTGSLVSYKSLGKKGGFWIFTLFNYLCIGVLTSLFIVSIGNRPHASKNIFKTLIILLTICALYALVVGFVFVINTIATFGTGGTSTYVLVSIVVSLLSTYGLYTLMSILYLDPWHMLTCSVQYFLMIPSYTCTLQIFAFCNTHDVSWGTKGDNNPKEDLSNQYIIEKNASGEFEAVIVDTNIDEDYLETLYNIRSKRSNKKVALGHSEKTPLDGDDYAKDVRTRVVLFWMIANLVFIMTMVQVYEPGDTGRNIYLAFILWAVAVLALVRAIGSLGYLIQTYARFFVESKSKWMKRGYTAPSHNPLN

For `CC(C)C[C@H](N)C(=O)N[C@H](C(=O)N[C@H](C(=O)O)[C@H]1OC(n2cc(C=O)nc2O)[C@H](O)[C@@H]1O)[C@H](C)[C@H](O)c1ccc(O)cn1` (stereo partly specified), the Hydrolysis (Candida albicans [1]) was 33, the Transport inhibition (Candida albicans [2]) was 0% and the MIC (Candida albicans [3]) was 83 µg/mL (≈ 136 µM). The MIC (Candida albicans [4]) was 333 µg/mL (≈ 547 µM), the MIC (Candida albicans [5]) was 166 µg/mL (≈ 273 µM) and the ID50 [6] was 30 µg/mL (≈ 49.3 µM). For the same compound, the Transport inhibition (Candida albicans [7]) was 22%.
`NC(=O)OC[C@H](O)[C@@H](O)[C@H](N)C(=O)N[C@H](C(=O)O)[C@H]1O[C@@H](n2cc(CO)c(=O)[nH]c2=O)[C@H](O)[C@@H]1O` [POLYOXIN B] showed a Transport inhibition (Candida albicans [2]) of 0%, an MIC (Candida albicans [3]) of 20 µg/mL (≈ 39.4 µM) and an MIC (Candida albicans [4]) of 166 µg/mL (≈ 327 µM). It also gave an MIC (Candida albicans [5]) of 40 µg/mL (≈ 78.8 µM), an ID50 [6] of 0.8 µg/mL (≈ 1.58 µM) and a Transport inhibition (Candida albicans [8]) of 0%.
For `NCCOC[C@H](N)C(=O)N[C@H](C(=O)O)[C@H]1O[C@@H](n2ccc(=O)[nH]c2=O)[C@H](O)[C@@H]1O`, the Hydrolysis (Candida albicans [1]) was 0, the Transport inhibition (Candida albicans [2]) was 58% and the MIC (Candida albicans [3]) was > 1000 µg/mL. The MIC (Candida albicans [4]) was > 1000 µg/mL, the MIC (Candida albicans [5]) was > 1000 µg/mL and the ID50 [6] was 100 µg/mL (≈ 240 µM). It also gave a Transport inhibition (Candida albicans [8]) of 0%.
In the case of `CCCCCCCC(=O)NCCCC[C@H](NC(=O)[C@@H](N)CCCCNC(=O)CCCCCCC)C(=O)N[C@H](C(=O)O)[C@H]1OC(n2ccc(=O)[nH]c2=O)[C@H](O)[C@@H]1O` (stereo partly specified), the Hydrolysis (Candida albicans [1]) is reported as 0, the Transport inhibition (Candida albicans [2]) is reported as 60% and the MIC (Candida albicans [3]) is reported as > 666 µg/mL. The MIC (Candida albicans [4]) was > 666 µg/mL, the MIC (Candida albicans [5]) was > 666 µg/mL and the ID50 [6] was 80 µg/mL (≈ 101 µM). The Transport inhibition (Candida albicans [7]) was 56%.
With `CC(C)C[C@H](N)C(=O)N[C@H](C(=O)N[C@H](C(=O)O)[C@H]1OC(n2ccc(=O)[nH]c2=O)[C@H](O)[C@@H]1O)[C@H](C)[C@H](O)c1ccc(O)cn1` (stereo partly specified) the Hydrolysis (Candida albicans [1]) was 33, the Transport inhibition (Candida albicans [2]) was 0% and the MIC (Candida albicans [3]) was 666 µg/mL (≈ 1090 µM). The MIC (Candida albicans [4]) was > 666 µg/mL, the MIC (Candida albicans [5]) was > 666 µg/mL and the ID50 [6] was 100 µg/mL (≈ 164 µM). For the same compound, the Transport inhibition (Candida albicans [8]) was 28%.
Compound `COC(=O)/C=C/C(=O)NC[C@H](N)C(=O)N[C@H](C(=O)O)[C@H]1O[C@@H](n2ccc(=O)[nH]c2=O)[C@H](O)[C@@H]1O` has a Hydrolysis (Candida albicans [1]) of 0, a Transport inhibition (Candida albicans [2]) of 7% and an MIC (Candida albicans [3]) of 500 µg/mL (≈ 1030 µM). The MIC (Candida albicans [4]) was 1000 µg/mL (≈ 2060 µM), the MIC (Candida albicans [5]) was 250 µg/mL (≈ 515 µM) and the ID50 [6] was 100 µg/mL (≈ 206 µM). It also gave a Transport inhibition (Candida albicans [7]) of 0%.
Compound `CC(C)C[C@H](N)C(=O)N[C@H](C(=O)N[C@H](C(=O)O)[C@H]1OC(n2cc(CO)c(=O)[nH]c2=O)[C@H](O)[C@@H]1O)[C@H](O)[C@@H](O)COC(N)=O` (stereo partly specified) has a Hydrolysis (Candida albicans [1]) of 5, a Transport inhibition (Candida albicans [2]) of 0% and an MIC (Candida albicans [3]) of 333 µg/mL (≈ 537 µM). For the same compound, the MIC (Candida albicans [4]) was 666 µg/mL (≈ 1070 µM), the MIC (Candida albicans [5]) was 333 µg/mL (≈ 537 µM) and the ID50 [6] was 20 µg/mL (≈ 32.2 µM). For the same compound, the Transport inhibition (Candida albicans [8]) was 27%.
`C[C@@H]([C@H](N)C(=O)N[C@H](C(=O)O)[C@H]1O[C@@H](n2cc(C=O)nc2O)[C@H](O)[C@@H]1O)[C@H](O)c1ccc(O)cn1` gave a Hydrolysis (Candida albicans [1]) of 0, a Transport inhibition (Candida albicans [2]) of 90% and an MIC (Candida albicans [3]) of 2.5 µg/mL (≈ 5.05 µM). It also gave an MIC (Candida albicans [4]) of 333 µg/mL (≈ 672 µM), an MIC (Candida albicans [5]) of 5 µg/mL (≈ 10.1 µM) and an ID50 [6] of 0.1 µg/mL (≈ 0.202 µM). It also gave a Transport inhibition (Candida albicans [7]) of 30%.
Work on `C[C@@H]([C@H](N)C(=O)N[C@H](C(=O)O)[C@H]1O[C@@H](n2ccc(=O)[nH]c2=O)[C@H](O)[C@@H]1O)[C@H](O)c1ccc(O)cn1` [NIKKOMYCIN] yielded a Hydrolysis (Candida albicans [1]) of 0, a Transport inhibition (Candida albicans [2]) of 80% and an MIC (Candida albicans [3]) of 10 µg/mL (≈ 20.2 µM). For the same compound, the MIC (Candida albicans [4]) was 666 µg/mL (≈ 1340 µM), the MIC (Candida albicans [5]) was 20 µg/mL (≈ 40.4 µM) and the ID50 [6] was 0.3 µg/mL (≈ 0.606 µM). For the same compound, the Transport inhibition (Candida albicans [8]) was 20%.
`NC(Cc1cccc(F)c1)C(=O)O` (racemic) [M-FLUOROPHENYLALANINE] was tested, and the MIC (Candida albicans [3]) was > 1000 µg/mL, the MIC (Candida albicans [4]) was > 1000 µg/mL and the MIC (Candida albicans [5]) was > 1000 µg/mL.
`CCCCCCCC(=O)NCCCC[C@H](N)C(=O)N[C@H](C(=O)O)[C@H]1O[C@@H](n2ccc(=O)[nH]c2=O)[C@H](O)[C@@H]1O` was tested, and the Hydrolysis (Candida albicans [1]) was 0, the MIC (Candida albicans [3]) was 666 µg/mL (≈ 1230 µM) and the MIC (Candida albicans [4]) was > 666 µg/mL. For the same compound, the MIC (Candida albicans [5]) was > 666 µg/mL, the Transport inhibition (Candida albicans [9]) was 50% and the ID50 [6] was 0.5 µg/mL (≈ 0.923 µM). It also gave a Transport inhibition (Candida albicans [10]) of 10%.
`N[C@@H](Cc1cccc(F)c1)C(=O)N[C@H](C(=O)O)[C@H]1O[C@@H](n2ccc(=O)[nH]c2=O)[C@H](O)[C@@H]1O` was tested, and the Hydrolysis (Candida albicans [1]) was 33, the Transport inhibition (Candida albicans [2]) was 6% and the MIC (Candida albicans [3]) was > 1000 µg/mL. The MIC (Candida albicans [4]) was > 1000 µg/mL, the MIC (Candida albicans [5]) was > 1000 µg/mL and the ID50 [6] was 2 µg/mL (≈ 4.42 µM). For the same compound, the Transport inhibition (Candida albicans [8]) was 0%.
In the case of `CCCCCCCC(=O)NCCCC[C@H](NC(=O)[C@@H](N)CC(C)C)C(=O)N[C@H](C(=O)O)[C@H]1OC(n2ccc(=O)[nH]c2=O)[C@H](O)[C@@H]1O` (stereo partly specified), the Hydrolysis (Candida albicans [1]) is reported as 0, the Transport inhibition (Candida albicans [2]) is reported as 0% and the MIC (Candida albicans [3]) is reported as > 666 µg/mL. The MIC (Candida albicans [4]) was > 666 µg/mL, the MIC (Candida albicans [5]) was > 666 µg/mL and the ID50 [6] was 50 µg/mL (≈ 76.4 µM). It also gave a Transport inhibition (Candida albicans [7]) of 32%.
